Measurements: ChEMBL document CHEMBL4513216, “Probing the Open Global Health Chemical Diversity Library for Multistage-Active Starting Points for Next-Generation Antimalarials” (ACS Infect Dis, 2020)

Experiment: Toxicity liver stage against HepG2, at 10uM
Type: cell-based
Parameters: test concentration 10 uM, cell line HepG2-A16-CD81EGFP
Settings: human, HepG2-A16-CD81EGFP cells; read-out: INHIBITION
Procedure, shortened: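 Uninfected HepG2-A16-CD81EGFP cells, 3 × 10^3 per well, 1536-well, plated on prespotted compound at 10 μM final, parasite-free screening media added to match infected plates; puromycin 10 μM positive, DMSO 0.5% negative; run in parallel with 48 h PbLuc assay at 37 °C, 5% CO2; viability by CellTiter-Glo luminescence, normalized to controls.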

Q: Which cytotoxicity at 10 µM does the source give for Cc1sc(-n2cnnn2)c(C(=O)NC(C)C)c1C here?
A: Its cytotoxicity at 10 µM is 2.83%.

Q: Which cytotoxicity at 10 µM does the source give for CC(=O)Nc1cccc2c1ccn2CC(=O)Nc1nc[nH]n1 here?
A: Its cytotoxicity at 10 µM is -0.79%.

Q: For O=S(=O)(NC1=NCN(CCc2cccs2)CN1)c1ccccc1, which cytotoxicity at 10 µM is on record?
A: Its cytotoxicity at 10 µM is -3.32%.

Q: For Cc1cnc(CC2COCCN(C(=O)c3cncs3)C2)cn1 (configuration not stated), which cytotoxicity at 10 µM is on record?
A: The cytotoxicity at 10 µM was 3.65%.

Q: With c1ccc(-c2nc(CCNCc3ccncc3)co2)cc1 as the compound, how does the cytotoxicity at 10 µM read?
A: Its cytotoxicity at 10 µM is 6.07%.

Q: For Cc1noc(CCNC(=O)c2ccc(N(C)C)c(F)c2)n1, which cytotoxicity at 10 µM is on record?
A: The cytotoxicity at 10 µM was 6.05%.

Q: Which cytotoxicity at 10 µM does the source give for CCc1ccc(NC(=O)C(C)Nc2cccc3c2OCCO3)cc1 (configuration not stated) here?
A: The cytotoxicity at 10 µM was 0.788%.

Q: Which cytotoxicity at 10 µM does the source give for CCc1ccc(CNCC2CCN(CCO)CC2)cc1 here?
A: Its cytotoxicity at 10 µM is -6.73%.

Q: Which cytotoxicity at 10 µM does the source give for CNc1cc(N2CCCC2CNCc2cccnc2C)ncn1 (configuration not stated) here?
A: The cytotoxicity at 10 µM was 0.759%.

Q: For CCN(C(C)c1cccc(O)c1)S(=O)(=O)c1cccnc1 (configuration not stated), which cytotoxicity at 10 µM is on record?
A: Its cytotoxicity at 10 µM is 10.8%.

Q: Which cytotoxicity at 10 µM does the source give for CCC(=O)N(CCC(=O)O)Cc1ccc(F)c(F)c1 here?
A: The cytotoxicity at 10 µM was -1.99%.

Q: Which cytotoxicity at 10 µM does the source give for COCc1noc(-c2nn(-c3ccccc3F)c3c2CCC3)n1 here?
A: Its cytotoxicity at 10 µM is -2.68%.

Q: For Cc1cc(F)ccc1N1CCCC(NC2CCOCC2)C1=O (configuration not stated), which cytotoxicity at 10 µM is on record?
A: The cytotoxicity at 10 µM was -11.3%.

Q: Which cytotoxicity at 10 µM does the source give for Cc1nn(C)c(C)c1Cc1nc(N(C)C)no1 here?
A: Its cytotoxicity at 10 µM is 7.06%.

Q: Which cytotoxicity at 10 µM does the source give for COc1c(C)cnc(CN2CCCC2c2noc(C3CC3)n2)c1C (configuration not stated) here?
A: Its cytotoxicity at 10 µM is -0.0422%.

Q: Which cytotoxicity at 10 µM does the source give for Cc1nnc(CN2CCCC2c2ccc(Cl)c(Cl)c2)o1 (configuration not stated) here?
A: The cytotoxicity at 10 µM was -1.7%.

Q: Which cytotoxicity at 10 µM does the source give for CN(CC1CN(CCn2cc(C#N)cn2)CCO1)c1cccnn1 (configuration not stated) here?
A: The cytotoxicity at 10 µM was 1.85%.

Q: With Cc1noc(C)c1CN1CCCC(CN(C(=O)OC(C)(C)C)C(C)C)C1 (configuration not stated) as the compound, how does the cytotoxicity at 10 µM read?
A: Its cytotoxicity at 10 µM is 2.42%.

Q: Which cytotoxicity at 10 µM does the source give for COCc1cccc(NC(C)C(=O)N(C)Cc2cccc(F)c2)c1 (configuration not stated) here?
A: The cytotoxicity at 10 µM was 12.2%.

Q: Which cytotoxicity at 10 µM does the source give for COCC(=O)N1CCN(C(=O)c2scnc2C)CC1 here?
A: Its cytotoxicity at 10 µM is -9.75%.

Q: Which cytotoxicity at 10 µM does the source give for Cc1cc(C)n(C2CCN(c3ncnc4sc5c(c34)CCNC5)C2)n1 (configuration not stated) here?
A: Its cytotoxicity at 10 µM is 17.3%.

Q: Which cytotoxicity at 10 µM does the source give for COc1cc(OC)nc(N2CCCC(c3nccn3CCN(C)C)C2)n1 (configuration not stated) here?
A: The cytotoxicity at 10 µM was 5.12%.

Q: For CC(C)=CCCC1(C)CCC(=O)N(CCc2nc(N)cc(O)n2)C1 (configuration not stated), which cytotoxicity at 10 µM is on record?
A: The cytotoxicity at 10 µM was 0.361%.

Q: Which cytotoxicity at 10 µM does the source give for O=C1NC[C@@]2(C(=O)O)CN(Cc3ccc(Oc4ccccc4)cc3)C[C@@H]12 here?
A: The cytotoxicity at 10 µM was -8.39%.

Q: For CC(C)c1noc(CN(C)C(=O)c2ccccc2-c2nc[nH]n2)n1, which cytotoxicity at 10 µM is on record?
A: The cytotoxicity at 10 µM was 10.4%.

Q: Which cytotoxicity at 10 µM does the source give for c1ccc(CCc2n[nH]c(C3CCOC3)n2)cc1 (configuration not stated) here?
A: Its cytotoxicity at 10 µM is 2.78%.

Q: With CC(O)CN1CCC(CN(C)Cc2cccc(C(=O)N(C)C)c2)CC1 (configuration not stated) as the compound, how does the cytotoxicity at 10 µM read?
A: The cytotoxicity at 10 µM was -5.74%.

Q: For COc1ccc(C2CCCN2C(=O)NCCn2ccnc2)cc1 (configuration not stated), which cytotoxicity at 10 µM is on record?
A: Its cytotoxicity at 10 µM is -9.13%.

Q: With O=C(Nc1nccs1)NC1CCN(CC2CCCC2)CC1 as the compound, how does the cytotoxicity at 10 µM read?
A: Its cytotoxicity at 10 µM is -8.07%.

Q: Which cytotoxicity at 10 µM does the source give for c1coc(-c2nc(CNCCn3cccn3)cs2)c1 here?
A: The cytotoxicity at 10 µM was -13.8%.

Q: With CCOc1ccccc1OC1CCN(C(=O)c2cnsn2)CC1 as the compound, how does the cytotoxicity at 10 µM read?
A: The cytotoxicity at 10 µM was 0.32%.

Q: For CCn1cc(NC(=O)NCC(C)N(C)C)cn1 (configuration not stated), which cytotoxicity at 10 µM is on record?
A: Its cytotoxicity at 10 µM is -18.8%.

Q: Which cytotoxicity at 10 µM does the source give for COc1ccccc1CC(=O)N1CCCC(n2nc(C)nc2C)C1 (configuration not stated) here?
A: The cytotoxicity at 10 µM was -4.47%.

Q: With Cc1nc(C)n(CC2CCCCN2CCOc2cccc(C#N)c2)n1 (configuration not stated) as the compound, how does the cytotoxicity at 10 µM read?
A: The cytotoxicity at 10 µM was -10%.

Q: For Cc1ccc(C(=O)N(C)Cc2cc(C)on2)cn1, which cytotoxicity at 10 µM is on record?
A: The cytotoxicity at 10 µM was -3.05%.

Q: For Cc1cc(NC(=O)CN(CC2CCOC2)C2CC2)no1 (configuration not stated), which cytotoxicity at 10 µM is on record?
A: Its cytotoxicity at 10 µM is 1.65%.

Q: Which cytotoxicity at 10 µM does the source give for Cc1nc(C2CCCN(C(=O)COCc3ccccc3)C2)no1 (configuration not stated) here?
A: Its cytotoxicity at 10 µM is -2%.

Q: Which cytotoxicity at 10 µM does the source give for Cc1ccc(NS(=O)(=O)c2cc3c(c(C(=O)O)c2)OCCO3)cc1F here?
A: The cytotoxicity at 10 µM was -5.77%.

Q: For CCc1cccc(N2CCC(NC(=O)C3CCOCC3)CC2)c1, which cytotoxicity at 10 µM is on record?
A: Its cytotoxicity at 10 µM is -8.93%.

Q: Which cytotoxicity at 10 µM does the source give for O=C(CCc1ccc(F)c(F)c1)N1CCCCC1Cn1cccn1 (configuration not stated) here?
A: Its cytotoxicity at 10 µM is -8.01%.

Q: For CCn1cnnc1CNC(=O)N1CCN(C(C)C)CC1, which cytotoxicity at 10 µM is on record?
A: The cytotoxicity at 10 µM was -18.1%.

Q: Which cytotoxicity at 10 µM does the source give for CC(C)c1nnc2n1CCN(C(=O)c1ccc(S(C)(=O)=O)cc1)C2 here?
A: The cytotoxicity at 10 µM was -0.252%.

Q: Which cytotoxicity at 10 µM does the source give for CO[C@H]1CN(CC2CCOCC2)[C@@H]2CCCO[C@H]12 here?
A: The cytotoxicity at 10 µM was -100%.

Q: Which cytotoxicity at 10 µM does the source give for COCC(=O)N1CCN(CCn2cccn2)c2nc(C)ccc2C1 here?
A: The cytotoxicity at 10 µM was 10.5%.

Q: Which cytotoxicity at 10 µM does the source give for COc1cccc(CN2CCC3(CCN(C(=O)C4CC=CC4)CC3)C2)c1 here?
A: The cytotoxicity at 10 µM was -0.602%.

Q: With N#Cc1cccc(N2CC3(CCN(C(=O)c4ccncc4)C3)CC2=O)c1 (configuration not stated) as the compound, how does the cytotoxicity at 10 µM read?
A: Its cytotoxicity at 10 µM is -1.75%.

Q: Which cytotoxicity at 10 µM does the source give for CCn1cc(CN2C[C@@H]3CC[C@H]2CN(C(=O)c2cnccn2)C3)cn1 here?
A: Its cytotoxicity at 10 µM is -8.39%.
